Results taken from ChEMBL document CHEMBL5653631, “A Potent and Selective ULK1 Inhibitor Suppresses Autophagy and Sensitizes Cancer Cells to Nutrient Stress” (iScience, 2018).

How the values were obtained:
[1] = target: Fibroblast growth factor receptor 2 (Homo sapiens) (UniProt P21802); experiment: Inhibition of human recombinant FGFR2 at 40 nM in presence of ATP by radiometric assay relative to control
[2] = target: Serine/threonine-protein kinase SIK1 (Homo sapiens) (UniProt P57059); experiment: Inhibition of human recombinant SIK at 40 nM in presence of ATP by radiometric assay relative to control
[3] = target: Cell division cycle 7-related protein kinase (Homo sapiens) (UniProt O00311); experiment: Inhibition of human recombinant CDC7 at 40 nM related to control ULK1
[4] = target: Serine/threonine-protein kinase B-raf (Homo sapiens) (UniProt P15056); experiment: Inhibition of human recombinant BRAF at 500 nM in presence of ATP by radiometric assay relative to control
Summary of the method: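 Part of a radiometric in vitro activity panel of 327 recombinant human kinases. Each kinase was tested in duplicate at one inhibitor concentration. Activity remaining was expressed as a percentage of the vehicle control, and percent inhibition was taken as 100 minus that value.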

[5] = target: T1, Ephrin type-B receptor 3 (Homo sapiens) (UniProt P54753); experiment: Inhibition of human recombinant EphB3 at 500 nM in presence of ATP by radiometric assay relative to control
T1 sequence (whole entry): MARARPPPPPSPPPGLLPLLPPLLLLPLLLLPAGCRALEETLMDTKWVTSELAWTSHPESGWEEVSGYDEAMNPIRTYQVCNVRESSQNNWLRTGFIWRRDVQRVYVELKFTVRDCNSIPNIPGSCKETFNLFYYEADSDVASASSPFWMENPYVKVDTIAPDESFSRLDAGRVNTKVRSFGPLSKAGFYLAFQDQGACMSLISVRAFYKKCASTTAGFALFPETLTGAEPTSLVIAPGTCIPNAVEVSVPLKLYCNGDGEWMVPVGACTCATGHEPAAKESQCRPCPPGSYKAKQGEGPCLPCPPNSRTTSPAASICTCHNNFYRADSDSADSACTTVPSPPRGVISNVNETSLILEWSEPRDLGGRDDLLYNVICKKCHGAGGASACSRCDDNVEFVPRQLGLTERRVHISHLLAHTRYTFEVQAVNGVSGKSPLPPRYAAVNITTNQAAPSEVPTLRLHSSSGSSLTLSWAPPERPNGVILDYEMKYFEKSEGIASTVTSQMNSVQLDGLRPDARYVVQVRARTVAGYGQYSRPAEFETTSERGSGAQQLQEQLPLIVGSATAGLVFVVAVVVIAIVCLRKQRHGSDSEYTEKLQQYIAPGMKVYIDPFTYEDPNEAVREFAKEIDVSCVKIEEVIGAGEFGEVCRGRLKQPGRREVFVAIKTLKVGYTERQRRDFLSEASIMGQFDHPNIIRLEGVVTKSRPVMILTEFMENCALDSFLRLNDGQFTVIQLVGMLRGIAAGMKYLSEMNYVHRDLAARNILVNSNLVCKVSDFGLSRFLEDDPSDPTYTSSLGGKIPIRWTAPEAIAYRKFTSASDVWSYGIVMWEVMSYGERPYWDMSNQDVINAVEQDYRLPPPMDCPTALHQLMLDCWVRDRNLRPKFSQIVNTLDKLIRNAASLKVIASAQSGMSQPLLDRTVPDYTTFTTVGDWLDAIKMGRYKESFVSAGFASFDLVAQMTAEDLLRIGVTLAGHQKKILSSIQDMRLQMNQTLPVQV

[6] = target: T2, Serine/threonine-protein kinase NLK (Homo sapiens) (UniProt Q9UBE8); experiment: Inhibition of human recombinant NLK at 500 nM related to control ULK1
T2 sequence (whole entry): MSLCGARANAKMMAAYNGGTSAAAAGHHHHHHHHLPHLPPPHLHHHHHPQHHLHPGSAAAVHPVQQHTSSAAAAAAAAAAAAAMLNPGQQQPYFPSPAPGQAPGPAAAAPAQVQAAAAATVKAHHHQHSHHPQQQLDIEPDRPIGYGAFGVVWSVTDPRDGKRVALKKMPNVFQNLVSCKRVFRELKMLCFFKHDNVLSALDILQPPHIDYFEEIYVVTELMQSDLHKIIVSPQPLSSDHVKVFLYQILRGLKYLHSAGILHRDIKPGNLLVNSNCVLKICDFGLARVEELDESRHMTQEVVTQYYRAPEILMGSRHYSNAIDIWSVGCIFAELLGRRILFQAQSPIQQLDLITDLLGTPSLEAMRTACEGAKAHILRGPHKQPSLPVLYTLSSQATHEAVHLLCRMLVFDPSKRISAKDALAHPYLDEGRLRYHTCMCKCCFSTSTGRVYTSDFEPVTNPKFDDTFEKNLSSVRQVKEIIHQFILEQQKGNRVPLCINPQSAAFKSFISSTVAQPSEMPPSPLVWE

[7] = target: Mitogen-activated protein kinase 11 (Homo sapiens) (UniProt Q15759); experiment: Inhibition of human recombinant p38beta at 15 nM in presence of ATP by radiometric assay relative to control
[8] = target: T3, Tribbles homolog 2 (Homo sapiens) (UniProt Q92519); experiment: Inhibition of human recombinant Trb2 at 15 nM related to control ULK1
T3 sequence (whole entry): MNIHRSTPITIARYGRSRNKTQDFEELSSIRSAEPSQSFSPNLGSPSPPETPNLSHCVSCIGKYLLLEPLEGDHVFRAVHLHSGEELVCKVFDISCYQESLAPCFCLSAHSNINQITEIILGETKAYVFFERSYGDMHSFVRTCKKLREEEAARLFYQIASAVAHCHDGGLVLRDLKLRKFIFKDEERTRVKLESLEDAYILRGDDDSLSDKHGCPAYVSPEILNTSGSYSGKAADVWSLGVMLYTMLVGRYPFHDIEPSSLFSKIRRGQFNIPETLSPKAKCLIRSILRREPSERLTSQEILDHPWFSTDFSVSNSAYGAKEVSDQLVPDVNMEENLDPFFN

[9] = target: Protein kinase C iota type (Homo sapiens) (UniProt P41743); experiment: Inhibition of human recombinant PKCi at 15 nM related to control ULK1
Protein kinase C iota type (Homo sapiens), sequence (P41743 whole entry, looked up): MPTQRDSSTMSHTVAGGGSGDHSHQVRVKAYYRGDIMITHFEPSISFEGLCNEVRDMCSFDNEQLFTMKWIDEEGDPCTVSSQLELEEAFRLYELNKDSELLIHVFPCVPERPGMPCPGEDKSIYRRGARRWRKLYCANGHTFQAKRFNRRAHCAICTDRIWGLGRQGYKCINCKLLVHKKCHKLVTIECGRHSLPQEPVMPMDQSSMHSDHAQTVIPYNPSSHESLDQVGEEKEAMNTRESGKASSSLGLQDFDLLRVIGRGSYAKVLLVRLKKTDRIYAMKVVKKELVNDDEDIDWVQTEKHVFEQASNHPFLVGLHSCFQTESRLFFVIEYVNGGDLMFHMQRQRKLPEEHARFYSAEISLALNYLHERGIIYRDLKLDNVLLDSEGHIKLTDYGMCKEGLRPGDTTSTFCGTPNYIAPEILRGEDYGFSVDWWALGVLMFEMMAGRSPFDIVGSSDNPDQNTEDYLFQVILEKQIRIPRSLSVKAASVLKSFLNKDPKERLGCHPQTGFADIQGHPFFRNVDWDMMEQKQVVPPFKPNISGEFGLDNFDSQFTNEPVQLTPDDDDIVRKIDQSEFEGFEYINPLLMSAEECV

Fibroblast growth factor receptor 2 (Homo sapiens), sequence (P21802 22-821 limits assumed): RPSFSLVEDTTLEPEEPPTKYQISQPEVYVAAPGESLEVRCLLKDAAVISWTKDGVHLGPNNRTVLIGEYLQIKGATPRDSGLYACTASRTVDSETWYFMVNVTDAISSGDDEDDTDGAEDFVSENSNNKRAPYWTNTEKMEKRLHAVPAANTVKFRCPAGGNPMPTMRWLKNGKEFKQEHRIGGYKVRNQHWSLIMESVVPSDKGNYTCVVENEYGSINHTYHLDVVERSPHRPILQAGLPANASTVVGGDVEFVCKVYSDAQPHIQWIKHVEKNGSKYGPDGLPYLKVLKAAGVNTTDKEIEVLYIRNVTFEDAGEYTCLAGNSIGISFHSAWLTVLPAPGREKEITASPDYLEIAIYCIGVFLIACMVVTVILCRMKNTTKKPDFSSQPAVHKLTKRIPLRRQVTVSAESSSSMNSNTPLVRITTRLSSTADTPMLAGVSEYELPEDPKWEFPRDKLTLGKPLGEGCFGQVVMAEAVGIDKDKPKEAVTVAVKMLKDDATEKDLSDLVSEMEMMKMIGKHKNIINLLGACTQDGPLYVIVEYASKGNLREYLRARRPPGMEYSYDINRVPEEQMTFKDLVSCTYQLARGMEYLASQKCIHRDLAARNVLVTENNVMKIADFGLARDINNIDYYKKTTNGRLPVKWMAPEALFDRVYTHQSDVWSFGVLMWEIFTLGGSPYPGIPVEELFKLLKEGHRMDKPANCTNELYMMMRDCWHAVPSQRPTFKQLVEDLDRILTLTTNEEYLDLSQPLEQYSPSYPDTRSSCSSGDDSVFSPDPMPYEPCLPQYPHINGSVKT
Mitogen-activated protein kinase 11 (Homo sapiens), sequence (Q15759 whole entry): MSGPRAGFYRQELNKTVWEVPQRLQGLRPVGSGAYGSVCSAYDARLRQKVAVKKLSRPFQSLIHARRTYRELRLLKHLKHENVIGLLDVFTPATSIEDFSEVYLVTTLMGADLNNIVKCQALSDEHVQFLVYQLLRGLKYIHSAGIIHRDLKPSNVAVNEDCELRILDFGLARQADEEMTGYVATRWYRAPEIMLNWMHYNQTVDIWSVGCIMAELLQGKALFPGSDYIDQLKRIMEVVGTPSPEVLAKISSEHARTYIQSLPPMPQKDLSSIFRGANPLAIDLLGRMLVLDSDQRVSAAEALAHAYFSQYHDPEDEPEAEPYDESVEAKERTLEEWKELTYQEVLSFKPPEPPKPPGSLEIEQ
Serine/threonine-protein kinase B-raf (Homo sapiens), sequence (P15056 whole entry): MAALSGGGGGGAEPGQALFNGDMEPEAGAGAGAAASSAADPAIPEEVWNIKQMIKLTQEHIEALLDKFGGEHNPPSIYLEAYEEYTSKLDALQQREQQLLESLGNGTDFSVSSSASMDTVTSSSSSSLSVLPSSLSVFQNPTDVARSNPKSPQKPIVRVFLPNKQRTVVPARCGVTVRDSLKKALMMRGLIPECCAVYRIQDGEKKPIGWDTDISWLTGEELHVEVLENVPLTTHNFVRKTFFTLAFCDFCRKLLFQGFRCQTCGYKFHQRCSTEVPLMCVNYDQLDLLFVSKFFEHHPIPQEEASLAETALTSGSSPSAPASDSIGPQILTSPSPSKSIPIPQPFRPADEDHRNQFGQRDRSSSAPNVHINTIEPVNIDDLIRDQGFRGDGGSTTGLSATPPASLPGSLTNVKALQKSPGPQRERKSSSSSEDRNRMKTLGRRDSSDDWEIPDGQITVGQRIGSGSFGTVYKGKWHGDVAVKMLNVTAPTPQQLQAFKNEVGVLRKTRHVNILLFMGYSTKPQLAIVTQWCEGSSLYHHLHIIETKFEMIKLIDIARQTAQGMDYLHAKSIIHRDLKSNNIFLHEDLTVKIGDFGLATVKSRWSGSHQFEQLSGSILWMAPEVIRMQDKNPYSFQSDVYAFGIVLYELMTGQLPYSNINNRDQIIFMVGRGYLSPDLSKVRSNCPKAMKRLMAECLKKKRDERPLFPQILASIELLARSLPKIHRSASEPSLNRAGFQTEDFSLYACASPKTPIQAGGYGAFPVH
Serine/threonine-protein kinase SIK1 (Homo sapiens), sequence (P57059 whole entry): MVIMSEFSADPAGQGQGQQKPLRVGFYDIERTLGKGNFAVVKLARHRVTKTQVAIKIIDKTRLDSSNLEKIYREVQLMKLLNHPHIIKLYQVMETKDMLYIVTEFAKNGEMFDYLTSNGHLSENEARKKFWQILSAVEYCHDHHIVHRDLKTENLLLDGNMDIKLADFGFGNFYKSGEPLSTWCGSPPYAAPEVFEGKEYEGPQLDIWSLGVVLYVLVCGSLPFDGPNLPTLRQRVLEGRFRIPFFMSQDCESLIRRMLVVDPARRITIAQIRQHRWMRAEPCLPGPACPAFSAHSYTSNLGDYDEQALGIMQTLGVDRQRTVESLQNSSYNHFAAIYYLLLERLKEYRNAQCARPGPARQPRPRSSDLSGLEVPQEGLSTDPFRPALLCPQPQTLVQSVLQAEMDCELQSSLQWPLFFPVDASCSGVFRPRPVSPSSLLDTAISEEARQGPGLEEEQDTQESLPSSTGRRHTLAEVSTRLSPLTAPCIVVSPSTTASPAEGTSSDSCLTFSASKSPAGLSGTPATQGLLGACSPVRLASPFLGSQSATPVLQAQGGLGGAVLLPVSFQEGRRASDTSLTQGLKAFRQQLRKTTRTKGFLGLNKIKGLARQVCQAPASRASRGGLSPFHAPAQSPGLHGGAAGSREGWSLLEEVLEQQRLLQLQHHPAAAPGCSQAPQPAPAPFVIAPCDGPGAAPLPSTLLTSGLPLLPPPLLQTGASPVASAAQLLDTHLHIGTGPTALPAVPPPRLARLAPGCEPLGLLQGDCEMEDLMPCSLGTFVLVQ
Cell division cycle 7-related protein kinase (Homo sapiens), sequence (O00311 whole entry, looked up): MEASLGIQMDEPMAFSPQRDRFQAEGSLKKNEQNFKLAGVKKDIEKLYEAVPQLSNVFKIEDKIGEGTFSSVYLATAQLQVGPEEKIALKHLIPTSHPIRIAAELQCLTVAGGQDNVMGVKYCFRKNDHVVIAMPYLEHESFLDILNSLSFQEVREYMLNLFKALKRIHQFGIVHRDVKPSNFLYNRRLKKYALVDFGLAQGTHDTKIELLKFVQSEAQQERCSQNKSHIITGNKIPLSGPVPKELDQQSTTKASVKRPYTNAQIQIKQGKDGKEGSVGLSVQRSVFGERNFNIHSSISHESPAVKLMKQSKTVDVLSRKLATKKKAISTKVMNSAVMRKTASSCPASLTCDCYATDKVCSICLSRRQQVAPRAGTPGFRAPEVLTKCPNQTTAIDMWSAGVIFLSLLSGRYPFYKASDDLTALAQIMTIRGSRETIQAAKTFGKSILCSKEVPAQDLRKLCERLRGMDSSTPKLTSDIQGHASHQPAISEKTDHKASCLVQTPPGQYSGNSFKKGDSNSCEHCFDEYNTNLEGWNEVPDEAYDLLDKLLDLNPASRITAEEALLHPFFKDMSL

SMILES: O=C(N[C@@H](C1CC1)C(F)(F)F)c1cc(-c2cnn3cc(-c4ccc(F)cc4)cnc23)cs1
- inhibition [1]: 0%
- inhibition [2]: 20%
- fold change (FC) [3]: 0.53

SMILES: CNC(=O)c1ccccc1Oc1nc(Nc2cc(OC)c(OC)c(OC)c2)ncc1Br
- inhibition [4]: 8%
- inhibition [5]: 0%
- fold change (FC) [6]: 0.05

SMILES: CC(C)[C@H](NC(=O)c1cc(-c2cnn3cc(-c4ccc(OCCN5CCCCC5)cc4)cnc23)cs1)C(F)(F)F
- inhibition [7]: 1%
- fold change (FC) [8]: 0.41
- fold change (FC) [9]: 0.05
